Reference: ChEMBL document CHEMBL1145471, “Small molecule regulators of autophagy identified by an image-based high-throughput screen” (Proc Natl Acad Sci U S A, 2007)
Active and inactive are the calls of the source. The rule behind the calls is not given here.

Key:
H4 [1] = assay: Increase in FYVE-RFP+ vesicle intensity per cell in human H4 cells after 8 hrs relative to control; assay type: functional; parameters: concentration or dose not given beside the values
Outline: (§1)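 H4 cells stably expressing FYVE-RFP (H4-FYVE), grown in DMEM with 10% FBS, penicillin/streptomycin and 2 mM L-glutamine at 37°C, 5% CO2, seeded in 96-well plates and exposed to compound. Fixed in 4% paraformaldehyde, nuclei stained with 3 μg/ml DAPI, FYVE-RFP+ vesicles quantified by high-throughput fluorescence microscopy against DMSO control. Triplicate wells, mean ± SD.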

H4 [2] = assay: Increase in long-lived protein degradation in human H4 cells after 1 hr relative to control; assay type: functional; parameters: concentration or dose not given beside the values
H4 [3] = assay: Increase in light chain 3-GFP+ autophagosome vesicle area per cell in human H4 cells at 5.3 uM after 24 hrs by high throughput fluorescence microscopy relative to control; assay type: functional
Outline: (§2)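 H4 cells stably expressing LC3-GFP, seeded in 96-well plates and exposed to compound for 24 h; fixed in 4% paraformaldehyde, nuclei stained with 3 μg/ml DAPI. Automated fluorescence microscopy scored number, size and intensity of LC3-GFP spots; values expressed relative to DMSO-treated wells, rapamycin positive control. Triplicate wells, mean ± SD; experiments repeated three times.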

H4 [4] = assay: Increase in long-lived protein degradation in human H4 cells after 4 hrs relative to control; assay type: functional; parameters: concentration or dose not given beside the values
H4 [5] = assay: Increase in long-lived protein degradation in human H4 cells after 2 hrs relative to control; assay type: functional; parameters: concentration or dose not given beside the values
H4 [6] = assay: Increase in FYVE-RFP+ vesicle intensity per cell in human H4 cells after 2 hrs relative to control; assay type: functional; parameters: concentration or dose not given beside the values; outline: as §1
H4 [7] = assay: Induction of light chain 3-GFP level in human H4 cells at 5.3 uM after 24 hrs by high throughput fluorescence microscopy relative to control; assay type: functional
Outline: (§3)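 H4 cells stably expressing LC3-GFP, kept in DMEM/10% FBS at 37°C, 5% CO2, were seeded in 96-well plates and exposed to compound for 24 h. Cells were then fixed in 4% paraformaldehyde and stained with 3 μg/ml DAPI. Automated fluorescence microscopy scored the number, size and intensity of LC3-GFP spots. Values are percent of DMSO wells, in triplicate, mean ± SD. Rapamycin served as positive control.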

[8] = target: T1, Serine/threonine-protein kinase mTOR (Homo sapiens, UniProt P42345); assay: Effect on mTOR phosphorylation in human H4 cells at 5.3 uM after 4 hrs; assay type: cell-based
Outline: (§4)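 H4 cells exposed to compound for 4 h. Lysates analysed by Western blot with anti-phospho and anti-total mTOR antibodies, with actin as loading control. Rapamycin served as reference.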

H4 [9] = assay: Reduction of poly(Q) level in human H4 cells expressing EGFP-Q79-HA after 24 hrs; assay type: functional, cell-based
Outline: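 H4 cells were transiently transfected with an EGFP-Q79-HA expression vector. The medium was replaced 6 h after transfection and compounds were added. Poly(Q) was detected with anti-HA antibody.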

H4 [10] = assay: Increase in ratio of light chain 3 subunit 2 to light chain 3 subunit 1 in human H4 cells at 5.3 uM after 4 hrs by Western blot; assay type: functional, cell-based
Outline: (§5)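 H4 cells were treated with each compound for 4 h, then lysed. Lysates were immunoblotted with anti-LC3 antibody, with actin as loading control. LC3II and LC3I bands were compared as an LC3II/LC3I ratio.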

H4 [11] = assay: Increase in long-lived protein degradation in human H4 cells after 24 hrs relative to control; assay type: functional; parameters: concentration or dose not given beside the values
H4 [12] = assay: Increase in FYVE-RFP+ vesicle intensity per cell in human H4 cells after 4 hrs relative to control; assay type: functional; parameters: concentration or dose not given beside the values; outline: as §1
H4 [13] = assay: Increase in light chain 3-GFP+ autophagosome vesicle number per cell in human H4 cells at 5.3 uM after 24 hrs by high throughput fluorescence microscopy relative to control; assay type: functional; outline: as §3
H4 [14] = assay: Increase in light chain 3-GFP+ autophagosome vesicle intensity per cell in human H4 cells at 5.3 uM after 24 hrs by high throughput fluorescence microscopy relative to control; assay type: functional; outline: as §2
H4 [15] = assay: Increase in light chain 3-GFP+ autophagosome vesicle area per cell in human H4 cells at 8.3 uM after 24 hrs by high throughput fluorescence microscopy relative to control; assay type: functional
Outline: (§6)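 H4 cells stably expressing LC3-GFP, seeded in 96-well plates and exposed to compound for 24 h; screening concentrations were 3–12 μM, with rapamycin 0.22 μM and bafilomycin A1 0.40 μM. Cells fixed in 4% paraformaldehyde and stained with 3 μg/ml DAPI. Number, size and intensity of LC3-GFP spots measured by high-throughput fluorescence microscopy and expressed as percent of DMSO-treated wells. Rapamycin was the positive control. Triplicate wells, mean ± SD; experiments repeated three times.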

H4 [16] = assay: Induction of light chain 3-GFP level in human H4 cells at 8.3 uM after 24 hrs by high throughput fluorescence microscopy relative to control; assay type: functional
Outline: (§7)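 H4 cells stably expressing LC3-GFP, grown in DMEM with 10% FBS, penicillin/streptomycin and 2 mM L-glutamine at 37°C, 5% CO2. Cells were seeded in 96-well plates and exposed to library compounds at 3–12 μM for 24 h, then fixed in 4% paraformaldehyde and stained with 3 μg/ml DAPI. LC3-GFP spot number, size and intensity were measured by high-throughput fluorescence microscopy and expressed relative to DMSO. Triplicates, mean ± SD.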

H4 [17] = assay: Increase in light chain 3-GFP+ autophagosome vesicle number per cell in human H4 cells at 8.3 uM after 24 hrs by high throughput fluorescence microscopy relative to control; assay type: functional
Outline: (§8)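 H4 cells stably expressing LC3-GFP were grown in DMEM with 10% FBS and 2 mM L-glutamine at 37°C, 5% CO2. They were exposed to each compound for 24 h, with DMSO as negative and rapamycin as positive control. Cells were then fixed in 4% paraformaldehyde and stained with 3 μg/ml DAPI. High-throughput fluorescence imaging scored LC3-GFP spot number, size and intensity, expressed relative to DMSO. Mean ± SD of triplicates; experiments repeated three times.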

H4 [18] = assay: Increase in light chain 3-GFP+ autophagosome vesicle intensity per cell in human H4 cells at 8.3 uM after 24 hrs by high throughput fluorescence microscopy relative to control; assay type: functional; outline: as §8
[19] = target: T1, Serine/threonine-protein kinase mTOR; assay: Effect on mTOR phosphorylation in human H4 cells at 8.3 uM after 4 hrs; assay type: cell-based; outline: as §4
H4 [20] = assay: Increase in ratio of light chain 3 subunit 2 to light chain 3 subunit 1 in human H4 cells at 8.3 uM after 4 hrs by Western blot; assay type: functional, cell-based; outline: as §5
H4 [21] = assay: Effect on FYVE-RFP+ vesicle intensity per cell in human H4 cells after 8 hrs relative to control; assay type: functional; parameters: concentration or dose not given beside the values; outline: as §1
H4 [22] = assay: Effect on FYVE-RFP+ vesicle intensity per cell in human H4 cells after 2 hrs relative to control; assay type: functional; parameters: concentration or dose not given beside the values; outline: as §1
H4 [23] = assay: Increase in light chain 3-GFP+ autophagosome vesicle number per cell in human H4 cells at 7.2 uM after 24 hrs by high throughput fluorescence microscopy relative to control; assay type: functional; outline: as §8
H4 [24] = assay: Increase in light chain 3-GFP+ autophagosome vesicle intensity per cell in human H4 cells at 7.2 uM after 24 hrs by high throughput fluorescence microscopy relative to control; assay type: functional; outline: as §8
H4 [25] = assay: Increase in light chain 3-GFP+ autophagosome vesicle area per cell in human H4 cells at 7.2 uM after 24 hrs by high throughput fluorescence microscopy relative to control; assay type: functional; outline: as §6
H4 [26] = assay: Induction of light chain 3-GFP level in human H4 cells at 7.2 uM after 24 hrs by high throughput fluorescence microscopy relative to control; assay type: functional; outline: as §7
H4 [27] = assay: Effect on FYVE-RFP+ vesicle intensity per cell in human H4 cells after 4 hrs relative to control; assay type: functional; parameters: concentration or dose not given beside the values; outline: as §1
H4 [28] = assay: Increase in light chain 3-GFP+ autophagosome vesicle intensity per cell in human H4 cells at 2.1 uM after 24 hrs by high throughput fluorescence microscopy relative to control; assay type: functional
H4 [29] = assay: Increase in light chain 3-GFP+ autophagosome vesicle area per cell in human H4 cells at 2.1 uM after 24 hrs by high throughput fluorescence microscopy relative to control; assay type: functional
H4 [30] = assay: Increase in light chain 3-GFP+ autophagosome vesicle number per cell in human H4 cells at 2.1 uM after 24 hrs by high throughput fluorescence microscopy relative to control; assay type: functional; outline: as §8
H4 [31] = assay: Induction of light chain 3-GFP level in human H4 cells at 2.1 uM after 24 hrs by high throughput fluorescence microscopy relative to control; assay type: functional

Compound | Activity (H4 [1]) [%] | Activity (H4 [2]) [%] | Activity (H4 [4]) [%] | Activity (H4 [5]) [%] | Activity (H4 [6]) [%] | Activity (H4 [9]) | Activity (H4 [11]) [%] | Activity (H4 [12]) [%] | Activity (H4 [21]) [%] | Activity (H4 [22]) [%] | Activity (H4 [27]) [%] | other results
O=C1NCN(c2ccccc2)C12CCN(CCCC(c1ccc(F)cc1)c1ccc(F)cc1)CC2 [FLUSPIRILENE] | 108.53 | 93.82 | 144.79 | 143.17 | 224.98 | Dose-dependent effect | 145.5 | 142.15 | – | – | – | Activity (H4 [3]): 532.51%; Activity (H4 [7]): 143.3%; Activity [8]: inactive; Activity (H4 [10]): Active; Activity (H4 [13]): 309.6%; Activity (H4 [14]): 1593.16%
CN1CCN(CCCN2c3ccccc3Sc3ccc(C(F)(F)F)cc32)CC1 [TRIFLUOPERAZINE] | 94.28 | 76.62 | 109 | 105.6 | 136.58 | Dose-dependent effect | 124.78 | 111.52 | – | – | – | Activity (H4 [15]): 520.24%; Activity (H4 [16]): 105.72%; Activity (H4 [17]): 364.24%; Activity (H4 [18]): 1010.35%; Activity [19]: inactive; Activity (H4 [20]): Active
COC(=O)c1c(C)[nH]c(C)c1C(=O)c1ccccc1Cc1ccccc1 | – | 101.34 | 97.03 | 111.04 | – | – | 90.97 | – | 87.62 | 99.43 | 78.17 | Activity (H4 [23]): 161.73%; Activity (H4 [24]): 200.83%; Activity (H4 [25]): 18010%; Activity (H4 [26]): 132.45%
C/C=C/C[C@@H](C)[C@@H](O)[C@H]1C(=O)N[C@@H](CC)C(=O)N(C)CC(=O)N(C)[C@@H](CC(C)C)C(=O)N[C@@H](C(C)C)C(=O)N(C)[C@@H](CC(C)C)C(=O)N[C@@H](C)C(=O)N[C@H](C)C(=O)N(C)[C@@H](CC(C)C)C(=O)N(C)[C@@H](CC(C)C)C(=O)N(C)[C@@H](C(C)C)C(=O)N1C [CYCLOSPORINE] | – | 114.15 | 101.74 | 117.39 | – | – | 104.28 | – | 55.82 | 73.62 | 71.69 | Activity (H4 [28]): 178.79%; Activity (H4 [29]): 181.14%; Activity (H4 [30]): 155.88%; Activity (H4 [31]): 159.64%
